Screens: PubChem BioAssay, The Scripps Research Institute Molecular Screening Center
UHRF1 MBD2 ctr: UHRF1 methyl-DNA binding inhibition; Q96T88; UHRF1 binding to methylated oligo, TR-FRET; inhibition, % at 4.4 µM; 0.75% of 370,000 active; AID 687016; in the data active = inhibition above about 21%;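 also: UHRF1 SRA domain binding a hemimethylated CpG hairpin DNA probe; 0% = median of test compound wells and 100% = reference inhibitor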
SIAE inh: human SIAE inhibition, primary screen. Q9HAT2. SIAE FP-Rh probe binding, fluorescence polarization. inhibition, % at 9.66 µM. 0.69% of 370,000 active. AID 1053197;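 active = inhibition above a cutoff: mean of compounds within the control limits plus 3 SD of those, cut at about 17% in these data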;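 also: 0% = plate median of compound wells and 100% = probe without SIAE protein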
LEDGF integ inh: blocks HIV-1 LEDGF/p75-dependent DNA integration | inhibition, % at 3.7 µM | 0.64% of 370,000 active | AID 743269 | TR-FRET IN-LEDGF/p75 DNA integration, Eu/Cy5;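 active = inhibition above the screen-wide mean plus 3 SD, cut at about 13% in these data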;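 also: signal is the Cy5 over europium emission ratio at 671 and 618 nm; 0% = plate median of compound wells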
MBD2 DNA inh: blocks human MBD2 binding to methylated DNA. inhibition, % at 4.4 µM. 0.31% of 370,000 active. Q9UBB5. TR-FRET, MBD2 binding to methylated oligonucleotide. AID 686964; in the data active = inhibition above about 13%
PRMT1 FP inh: blocks human protein arginine methyltransferase 1; recombinant PRMT1, activity-based probe fluorescence polarization; 1.3% of 370,000 active; inhibition, % at 2.79 µM; Q99873;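 active = inhibition above about 21% made by adding two undisclosed values, limit read from the data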
Target sequence (Q99873 whole entry, looked up): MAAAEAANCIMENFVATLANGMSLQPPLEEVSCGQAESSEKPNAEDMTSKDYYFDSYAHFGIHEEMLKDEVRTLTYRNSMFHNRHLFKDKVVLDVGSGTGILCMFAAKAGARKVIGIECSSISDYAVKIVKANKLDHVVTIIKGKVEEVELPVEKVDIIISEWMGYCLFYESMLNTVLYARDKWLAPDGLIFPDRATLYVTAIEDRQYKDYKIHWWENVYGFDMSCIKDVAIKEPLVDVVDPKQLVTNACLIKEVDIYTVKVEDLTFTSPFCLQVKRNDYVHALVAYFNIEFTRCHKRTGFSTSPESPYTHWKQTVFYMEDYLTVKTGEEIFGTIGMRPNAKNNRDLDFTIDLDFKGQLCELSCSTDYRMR
TDP2 absorb: TDP2 (human) inhibition, absorbance primary screen; O95551; recombinant TDP2, T5PNP hydrolysis, p-nitrophenol absorbance 415 nm; inhibition, % at 12.8 µM; 0.34% of 370,000 active; AID 720702;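 active = inhibition above the mean of all tested compounds plus 3 SD, set per campaign, cut at about 25% in these data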;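 also: 0% = DMSO with enzyme and 100% = buffer with substrate but no TDP2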
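System: recombinant human TDP2 / Amount: 120 nM TDP2 per well / Also added: 5 mM T5PNP chromogenic substrate / Doses: 12.8 µM single point, 1% DMSO / Incubation: 2 h at 37 °C / Detection: p-Nitrophenol epi absorbance / Evaluation: % inhibition relative to enzyme-containing and enzyme-free wells / Repeats: singlicate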
PRMT1 confirm: PRMT1 (human) inhibition, FP confirmation; shares compounds with PRMT1 FP inh; recombinant His-PRMT1, activity-based probe fluorescence polarization; inhibition, % at 2.79 µM; 42% of 3,300 active;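 active = mean inhibition across replicates above the hit cutoff derived for the earlier primary screen, cut at about 22% in these data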
An asterisk follows results filed as active; / = no result given. An excerpt weighted towards active compounds, which were near 3.3% of everything screened.

SMILES	UHRF1 MBD2 ctr	SIAE inh	LEDGF integ inh	MBD2 DNA inh	PRMT1 FP inh	TDP2 absorb	PRMT1 confirm
Cc1cc(C)cc(N2C(=O)C=CC2=O)c1	0.6	-4.5	3.9	-5.3	80.2*	11.1	96.4*
Cc1cc(Br)cn2c(Cc3ccccc3C(F)(F)F)c(-c3cccc(Br)c3)nc12	9.8	-13.7	5.5	7.2	10.3	-1.4	/
CCOC(=O)C1CCN(C(=O)C(C)(C)NC(=O)Nc2ccc(N(C)C)cc2)CC1	-3.3	2.0	-4.2	-3.0	6.1	-0.7	/
Cc1ccc(Nc2nc(-c3ccc(S(=O)(=O)N4CCOCC4)cc3)cs2)cc1	6.1	6.3	-3.5	4.0	26.2*	-10.8	-0.8
CC(C)(C)c1nnc(SCC(=O)c2ccccc2)n(N)c1=O	1.0	0.1	-2.2	-1.5	74.9*	-0.5	57.4*
Nc1c(C(=O)Nc2ccc(Cl)cc2)sc2nc(N3CCOCC3)c3c(c12)CCCC3	-4.1	-7.0	-0.7	10.1	30.2*	22.7	46.0*
Cc1ccccc1-c1n[nH]c(=S)n1/N=C/C=C/c1ccco1	11.6	8.3	13.1	2.5	28.7*	-13.3	19.7
COc1ccccc1NC(CC(=O)c1ccccc1)C(=O)OCC(=O)c1ccc(C)c(C)c1 (stereo not given)	6.1	-2.4	3.7	2.6	50.3*	-11.2	10.0
Nc1c(C(=O)N2CCOCC2)sc2nc(N3CCOCC3)c3c(c12)CCCC3	2.8	-0.7	-4.7	-4.3	33.8*	-6.8	11.6
C=CCn1c(SC(F)F)nc2scc(-c3ccco3)c2c1=O	10.6	5.9	9.7	1.8	63.7*	-12.4	-1.1
O=C(O)c1ccccc1SC1CC(=O)N(c2ccccc2)C1=O (stereo not given)	-2.0	0.4	-1.9	2.4	66.4*	12.8	23.1*
O=C1OC(c2cc(Br)c(O)c(Br)c2)c2ccccc21 (stereo not given)	7.2	1.8	0.4	8.6	11.0	-18.8	/
S=c1[nH]nc(-c2ccc(Cl)cc2)n1/N=C/C=C/c1ccco1	9.3	9.6	9.6	1.9	31.3*	1.8	5.3
CCCCn1c(N)c(N(CCC(C)C)C(=O)CSc2nc3ccccc3n2C)c(=O)[nH]c1=O	1.0	-4.0	-5.8	3.7	26.7*	17.1	18.7
CCCOc1ccc(N2C(=O)CC(NCCNc3ccc([N+](=O)[O-])cn3)C2=O)cc1 (stereo not given)	-0.4	6.0	3.0	-1.9	32.2*	-6.7	4.3
O=C(Nc1ccc2c(c1)OCO2)N1CCC(c2nc3ccc(Cl)cc3[nH]2)CC1	-3.1	0.3	0.5	-2.8	-0.8	0.8	/
CN1C(=O)[C@@](O)(c2cccn2C)c2cc(Cl)ccc21	0.6	-1.5	0.3	5.5	2.4	0.7	/
CCOC(=O)c1cc(CC)sc1N1C(=O)CC(Sc2ccccc2C(=O)O)C1=O (stereo not given)	1.6	4.8	-9.7	7.3	54.2*	6.6	55.7*
CC(=O)c1ccc(NC(=O)c2sc3nc(N4CCOCC4)c4c(c3c2N)CCCC4)cc1	-4.8	-0.1	0.2	-0.8	20.2	-0.2	/
CCCCOc1ccc(N2C(=O)CC(NCCc3ccc(S(N)(=O)=O)cc3)C2=O)cc1 (stereo not given)	4.0	3.9	-1.7	-0.6	40.2*	6.5	5.9
O=C(CC1C(=O)NCCN1C/C=C/c1ccccc1)NCCc1cnccn1 (stereo not given)	0.2	3.6	-0.1	1.1	-0.7	8.3	/
Cc1cc(Br)cn2c(Cc3cccc(Cl)c3)c(-c3ccco3)nc12	14.7	-7.3	4.6	3.1	43.7*	0.9	18.3
CC(=O)N(c1ccc2oc(=O)sc2c1)S(=O)(=O)c1cccs1	-2.9	0.5	-2.8	2.1	93.7*	-3.8	57.3*
CCOC(=O)Cc1nc(N2CCN(CCO)CC2)c2c(C)c(C(=O)OCC)sc2n1	0.7	1.3	-5.9	-1.5	4.4	-5.1	/
COc1ccccc1NC(=O)c1c(NC(=O)CCC(=O)O)sc2c1CCCCC2	-2.7	-3.5	4.5	-2.2	31.8*	0.8	-0.8
SMILES	UHRF1 MBD2 ctr	SIAE inh	LEDGF integ inh	MBD2 DNA inh	PRMT1 FP inh	TDP2 absorb	PRMT1 confirm
N#Cc1c(-c2cccnc2)c2c([nH]c1=S)CCCC2	-1.8	-4.1	3.5	-4.1	44.5*	-5.5	31.5*
O=C1N2Cc3ccccc3C2CS(=O)(=O)N1CCc1ccccc1 (stereo not given)	-1.1	2.3	4.3	2.8	-2.0	-3.5	/
CCn1c(SCC(=O)N(C)c2c(N)n(Cc3ccccc3)c(=O)[nH]c2=O)nc2ccccc21	2.3	0.6	0.9	6.8	26.6*	10.0	27.0*
CC1=C(C(=O)N2CCOCC2)C(c2ccc(O)cc2)NC(=S)N1 (stereo not given)	0.8	-1.6	-0.9	-4.3	3.0	-19.6	/
CCCSc1nnc(NC(=O)CSc2sc3c(O)cc(=O)[nH]c3c2C#N)s1	15.9	-38.2	8.0	2.2	34.0*	14.1	15.0
COC(=O)C1CN(Cc2cn(Cc3ccc(Cl)cc3)nn2)CCS(=O)(=O)N1Cc1ccc(F)cc1 (stereo not given)	14.3	0.1	-1.0	7.2	-0.9	11.4	/
CCCC(=O)N1CCC(C(=O)NC2CCCc3ccccc32)CC1 (stereo not given)	-0.3	6.2	9.7	2.7	-1.7	-0.9	/
COc1ccccc1N1CCN(C(=O)COc2cc(C)ccc2C)CC1	0.5	-4.1	-0.9	-2.1	-1.4	-2.6	/
COc1ccc(N2C(=O)[C@@H]3[C@H](C2=O)[C@H]2c4ccccc4C=CN2[C@@H]3C(=O)Nc2ccccc2)cc1	5.2	-1.5	1.5	0.7	-0.5	10.1	/
O=C(Nc1cccc(C(F)(F)F)c1)OC1CCC12CCC(c1ccccc1)CC2 (stereo not given)	3.5	-17.1	3.8	-0.4	5.3	-7.9	/
Cc1cc(C)c(NC(=O)COC(=O)c2ccc([N+](=O)[O-])s2)c(C)c1	-2.2	2.4	1.5	-4.2	0.4	-8.1	/
O=C(Nc1ccc(C(=O)O)cc1)/C(=C\c1ccco1)NC(=O)c1ccco1	8.7	-2.1	8.7	3.7	46.8*	1.8	8.2
CCCC[C@H]1C2CC(OC(=O)Nc3ccccc3Cl)C(C2)[C@H]2CCCCN21 (stereo not given in full)	4.1	1.9	-1.7	-4.3	3.7	-0.2	/
O=Cc1ccc(-c2ccc(F)cc2)o1	-1.2	-5.2	3.1	2.8	0.2	-21.2	/
N#CCc1c(C#N)c(N)nc(N2CCN(C=O)CC2)c1C#N	-1.8	-3.5	-4.2	2.6	35.5*	12.8	-3.3
Cc1cccc2cc3c(N)c(C(=O)N4CCOCC4)sc3nc12	-1.5	-3.8	-1.2	-3.3	36.2*	0.3	12.0
